Our source for the inhibition, EC50 and half-life values is ChEMBL document CHEMBL2321875 (J Med Chem, 2013).

Broadly, the EC50 is the midpoint of the concentration-response curve. A high value points to a less potent agent. As a reminder, the half-life is the time in which the quantity being followed falls by half. Higher therefore signals slow loss.

The structures appear in SMILES notation. Active and inactive are the calls of the source. The rule behind the calls is not given here.

Series [1] concerns Danio rerio. The experiment in a line: In vivo inhibition of porcupine in zebrafish embryos assessed as inhibition of Wnt/beta-casein-mediated posterior axis formation at 1 to 5 uM applied in aquarium water by mCherry-based reporter gene assay. The class given is functional, organism-based. The following applies: in the assay text read “beta-catenin” for “beta-casein”. The method, boiled down:
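Zebrafish embryos carrying an mCherry-based Wnt/β-catenin signaling reporter were exposed to increasing concentrations of compound in the aquarium water. Whole-animal fluorescence intensity was quantified, and posterior axis formation was scored.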

Series [2] addresses T1, Protein-serine O-palmitoleoyltransferase porcupine (Mus musculus, UniProt Q9JJJ7).
T1 sequence (Q9JJJ7 whole entry): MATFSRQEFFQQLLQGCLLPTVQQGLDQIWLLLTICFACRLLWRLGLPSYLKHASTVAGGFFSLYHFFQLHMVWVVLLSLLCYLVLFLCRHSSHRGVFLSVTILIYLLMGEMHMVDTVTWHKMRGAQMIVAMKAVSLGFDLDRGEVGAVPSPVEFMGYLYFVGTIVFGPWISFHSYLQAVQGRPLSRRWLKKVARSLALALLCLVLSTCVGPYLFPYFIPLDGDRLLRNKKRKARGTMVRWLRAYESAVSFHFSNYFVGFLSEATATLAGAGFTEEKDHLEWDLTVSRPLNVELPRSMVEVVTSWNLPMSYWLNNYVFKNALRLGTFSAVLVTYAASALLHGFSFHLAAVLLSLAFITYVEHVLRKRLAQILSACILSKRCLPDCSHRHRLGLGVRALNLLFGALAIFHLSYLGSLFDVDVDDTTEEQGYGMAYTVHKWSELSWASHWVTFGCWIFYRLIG
The experiment in a line: Inhibition of porcupine-mediated Wnt signalling in mouse L cells after 24 hrs by SuperTopflash reporter assay. The class given is cell-based. Background: A reporter such as luciferase makes a cellular process visible.

The target in series [3] is T2, Protein-serine O-palmitoleoyltransferase porcupine (Mus musculus) (UniProt Q9JJJ7).
T2 sequence (whole entry): T1 sequence (Q9JJJ7 whole entry)
Description: Inhibition of porcupine in E11.5 mouse embryo kidney assessed as inhibition of Wnt-mediated branching morphogenesis at 10 to 50 nM measured every 24 hrs by fluorescent stereoscopic analysis relative to control. In short, it runs like this:
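Kidneys from E11.5 Hoxb7Cre;RosaTomato mouse embryos were cultured at the air/media interface in media containing 1 nM to 1 μM compound, with DMSO controls. Media was replaced and fluorescent stereoscope images were taken every 24 h. The read-out was the fold increase in ureteric bud tip number from 0 to 48 h, compared by Student t test.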

In series [4] the test system is Danio rerio. The experiment in a line: In vivo inhibition of porcupine in juveline stage of zebrafish assessed as inhibition of Wnt-mediated tail fin regeneration at 5 uM. The class given is functional, organism-based.
The nature of series [5]: Half life in ICR/CD-1 mouse liver S9 fraction at 2 uM by LC-MS/MS analysis. The class given is ADME, subcellular.
Series [6] can be described thus: Half life in rat plasma at 2 uM. The class given is ADME, cell-free.
Series [7] is described as follows: Half life in mouse plasma at 2 uM. The class given is ADME, cell-free.
For series [8], the target named is T3, Protein-serine O-palmitoleoyltransferase porcupine (Homo sapiens) (UniProt Q9H237).
T3 sequence (whole entry): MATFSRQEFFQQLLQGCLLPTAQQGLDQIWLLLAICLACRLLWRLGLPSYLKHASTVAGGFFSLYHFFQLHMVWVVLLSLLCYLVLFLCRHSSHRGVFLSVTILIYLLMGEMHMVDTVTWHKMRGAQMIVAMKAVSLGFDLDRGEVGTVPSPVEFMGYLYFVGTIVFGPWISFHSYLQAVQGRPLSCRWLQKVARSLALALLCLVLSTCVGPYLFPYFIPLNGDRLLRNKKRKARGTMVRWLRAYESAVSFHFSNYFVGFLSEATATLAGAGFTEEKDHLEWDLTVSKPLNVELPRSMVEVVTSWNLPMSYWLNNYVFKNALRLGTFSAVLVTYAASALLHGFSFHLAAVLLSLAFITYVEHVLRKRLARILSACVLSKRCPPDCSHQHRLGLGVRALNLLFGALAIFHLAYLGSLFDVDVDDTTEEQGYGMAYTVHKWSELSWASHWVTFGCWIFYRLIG
The experiment in a line: Inhibition of porcupine-mediated phosphorylation of dishevelled 2 in HEK293 cells at 2.5 uM. Format: cell-based.

Take `O=C(CSc1nc2c(c(=O)n1-c1ccccc1)SCC2)Nc1ccc(-c2cncnc2)cn1`: the inhibition result in the series on Danio rerio [1] was “inactive”. In series [2], this compound displayed an EC50 of 5.5 nM.

Consider `O=C(CSc1nc2c(c(=O)n1-c1ccccc1)SCC2)Nc1ccc(-c2ccccc2)cn1`, for which the inhibition result (in series [3]; in the series on Danio rerio [1]; in the series with Danio rerio [4]; in series [8]) was “Active” each time. Moreover, the half-life at 2 µM in series [5] is 26 min; in series [6], 190 min; in series [7] it was 2 min. It took 0.5 nM to reach a half-maximal effect in series [2] (EC50).

As to `O=C(CSc1nc2c(c(=O)n1-c1ccccc1)SCC2)Nc1ccc(-c2cccs2)cn1`, the inhibition entry in the series with Danio rerio [1] was “Active”. Moreover, the EC50 in series [2] turned out to be 0.3 nM.

For `O=C(CSc1nc2c(c(=O)n1-c1ccccc1)SCC2)Nc1ccc(-c2ccoc2)cn1`, the inhibition entry in the series on Danio rerio [1] was “inactive”. Also, the midpoint of the response in series [2], the EC50, lay at 1.5 nM.
